Results from publication PMC8251533 (Clinical Pharmacology in Drug Development, 2021).

Columns and labels:
[1] = Semaglutide plasma pharmacokinetics after a single dose of oral semaglutide; format: in vivo, human
How it was run: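 Same crossover, dosing and fasting. Plasma was drawn predose and 0.5–24 h and analysed by LC-MS/MS (LLOQ 0.73 nmol/L). Trapezoidal AUC0-24h was used; log-transformed mixed models (volume, period fixed; subject random) allowed left-censoring. For correlation, log PK was modelled against log time to complete tablet erosion, assessed by gamma scintigraphy of ¹¹¹In-labelled tablets. 2^β gave the fold change per doubling. All-below-LLOQ profiles were imputed from 0.5×LLOQ.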

[2] = SNAC plasma pharmacokinetics after a single dose of oral semaglutide; format: in vivo, human; details: for Median tmax,SNAC: plasma, LC-MS/MS
How it was run: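 Two-period randomized crossover in 26 fasting healthy men. Each received one 10 mg tablet (coformulated with 300 mg absorption enhancer), upright, between 8 and 11 am, with 50 or 240 mL water. Fasting continued ≥4 h, with 200 mL water at 2 h. Plasma was drawn predose and 10 min–6 h and assayed by protein precipitation LC-MS/MS. Trapezoidal AUC0-6h used actual times. AUC and Cmax were log-transformed; mixed model had volume and period fixed, subject random.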

[3] = linear mixed model, log-transformed
[4] = single oral semaglutide tablet with 300 mg SNAC, fasting healthy men

Row | Compound | 2^β, estimated fold change in AUC0-24h,semaglutide if time to CTE is doubled [1, 3] | 2^β, estimated fold change in Cmax,semaglutide if time to CTE is doubled [1, 3] | 2^β, estimated fold change in tmax,semaglutide if time to CTE is doubled [1, 3] | AUC0-24h,semaglutide, higher with 50 versus 240 mL water ([1]; single 10 mg oral semaglutide) | Cmax,semaglutide, higher with 50 versus 240 mL water ([1]; single 10 mg oral semaglutide) | Median tmax,SNAC ([2]; 50 mL water) | Median tmax,SNAC ([2]; 240 mL water) | AUC0-6h,SNAC, lower with 50 versus 240 mL water [2, 4] | Cmax,SNAC, lower with 50 versus 240 mL water [2, 4]
1 | CC[C@H](C)[C@H](NC(=O)[C@H](Cc1ccccc1)NC(=O)[C@H](CCC(=O)O)NC(=O)[C@H](CCCCNC(=O)COCCOCCNC(=O)COCCOCCNC(=O)CC[C@H](NC(=O)CCCCCCCCCCCCCCCCC(=O)O)C(=O)O)NC(=O)[C@H](C)NC(=O)[C@H](C)NC(=O)[C@H](CCC(N)=O)NC(=O)CNC(=O)[C@H](CCC(=O)O)NC(=O)[C@H](CC(C)C)NC(=O)[C@H](Cc1ccc(O)cc1)NC(=O)[C@H](CO)NC(=O)[C@H](CO)NC(=O)[C@@H](NC(=O)[C@H](CC(=O)O)NC(=O)[C@H](CO)NC(=O)[C@@H](NC(=O)[C@H](Cc1ccccc1)NC(=O)[C@@H](NC(=O)CNC(=O)[C@H](CCC(=O)O)NC(=O)C(C)(C)NC(=O)[C@@H](N)Cc1cnc[nH]1)[C@@H](C)O)[C@@H](C)O)C(C)C)C(=O)N[C@@H](C)C(=O)N[C@@H](Cc1c[nH]c2ccccc12)C(=O)N[C@@H](CC(C)C)C(=O)N[C@H](C(=O)N[C@@H](CCCNC(=N)N)C(=O)NCC(=O)N[C@@H](CCCNC(=N)N)C(=O)NCC(=O)O)C(C)C [semaglutide] | approximately 2 | approximately 2 | ~1.5 | approximately 70% | approximately 70% |  |  |  | 
2 | O=C([O-])CCCCCCCNC(=O)c1ccccc1O.[Na+] [SNAC, sodium N‐(8‐[2‐hydroxybenzoyl]amino) caprylate] |  |  |  |  |  | 18 min | 18 min | 19% | 38%
